Experimental findings from ChEMBL document CHEMBL1142730, “Design of HIV-1 protease inhibitors active on multidrug-resistant virus” (J Med Chem, 2005) are described below.

Structures are written as SMILES.

The test system of experiment [1] is Human immunodeficiency virus 1. Briefly: Protease inhibitory activity against HIV-1 GSS004421 mutant strain was determined. The format is functional, organism-based.
Experiment [2] relates to Human immunodeficiency virus 1. As to the kind of experiment: Toxicity value against wild type HIV-1 IIIB was determined. The format is functional. In a few lines: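 MT4 cells (150 000 cells/mL) mock-infected, run in parallel with HIV-infected cultures over an identical compound concentration range. Incubated 3 days at 37 °C, 5% CO₂. Reduced expression of the […] GFP reporter serves as the toxicity marker.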

The test system of experiment [3] is Human immunodeficiency virus 1. Briefly: Protease inhibitory activity against HIV-1 r13363 mutant strain was determined. It counts as functional, organism-based.
The subject of experiment [4] is Human immunodeficiency virus 1. Briefly: Protease inhibitory activity against HIV-1 r13025 mutant strain was determined. It counts as functional, organism-based.
The test system of experiment [5] is Human immunodeficiency virus 1. As to the kind of experiment: Protease inhibitory activity against wild type HIV-1 IIIB was determined. The format is functional, organism-based.
Experiment [6] concerns Human immunodeficiency virus 1. Briefly: Protease inhibitory activity against HIV-1 r13034 mutant strain was determined. The format is functional, organism-based.

A word on the pEC50: it is the negative decadic logarithm of the EC50, by convention in mol/L. A higher pEC50 goes with a small EC50. The term pCC50 denotes the negative decadic logarithm of the CC50, by convention in mol/L. In general, EC50 refers to the concentration that produces a half-maximal response. Lower therefore signals a more potent agent.

In the case of `CCC[C@@]1(CCc2ccccc2)CC(O)=C([C@H](CC)c2cccc(NS(=O)(=O)c3ccc(C(F)(F)F)cn3)c2)C(=O)O1`, the pEC50 in experiment [1] was found to be 6.73; in experiment [3] it was 6.15; in experiment [4] it was 5.74. In experiment [2], this compound displayed a pCC50 below 4.49. In experiment [5], this compound had an EC50 of 501 nM.

With `CNCCNc1nc2ccc(S(=O)(=O)N(CC(C)C)C[C@@H](O)[C@H](Cc3ccccc3)NC(=O)O[C@H]3CO[C@H]4OCC[C@H]43)cc2s1`, the negative-log EC50 (pEC50) in experiment [1] is 6.5; in experiment [6], 6.43; in experiment [3], 6.11; in experiment [4], 6.49. The same compound gave a pCC50 in experiment [2] below 4.49. The concentration for a half-maximal effect (EC50) in experiment [5] is 209 nM.

As for `CC(C)CN(C[C@@H](O)[C@H](Cc1ccccc1)NC(=O)O[C@H]1CO[C@H]2OCC[C@H]21)S(=O)(=O)c1ccc2nc(NCCN(C)C)oc2c1`, the negative logarithm of the EC50 (pEC50) in experiment [1] was 6.81; in experiment [6], 7.61; in experiment [3] it was 6.7; in experiment [4], 6.87. This compound yielded a pCC50 in experiment [2] below 4.49. In experiment [5], this compound had an EC50 of 81.3 nM.

Turning to `CC(C)CN(C[C@@H](O)[C@H](Cc1ccccc1)NC(=O)O[C@H]1CO[C@H]2OCC[C@H]21)S(=O)(=O)c1ccc2nc(N(C)CCN3CCCC3)sc2c1`, the negative-log EC50 (pEC50) in experiment [1] turned out to be 6.29; in experiment [6], 6.85; in experiment [3], 5.64; in experiment [4] it was 6.5. In experiment [2], this compound showed a negative logarithm of the CC50 (pCC50) of 4.52. In experiment [5], the EC50 was 5.62 nM.

For the compound `CC(C)CN(C[C@@H](O)[C@H](Cc1ccccc1)NC(=O)O[C@H]1CO[C@H]2OCC[C@H]21)S(=O)(=O)c1ccc2nc(N(C)CCCN3CCCC3)sc2c1`, the pEC50 came to 6.81 in experiment [1], 7.36 in experiment [6], 5.52 in experiment [3] and 6.16 in experiment [4]. This compound also had a negative logarithm of the CC50 (pCC50) in experiment [2] of 4.58. Further, in experiment [5], a half-maximal effect (EC50) was put at 24 nM.

For the compound `CC(C)CN(C[C@@H](O)[C@H](Cc1ccccc1)NC(=O)O[C@H]1CO[C@H]2OCC[C@H]21)S(=O)(=O)c1ccc2nc(N(C)C)oc2c1`, the pEC50 in experiment [1] was 6.58; in experiment [6], 6.92; in experiment [3] it was 5.38; in experiment [4], 6.66. In experiment [2], this compound came in with a pCC50 below 4.49. The same compound gave an EC50 in experiment [5] of 4.17 nM.

Turning to `Cc1cccc(C)c1OCC(=O)N[C@@H](Cc1ccccc1)[C@@H](O)C[C@H](Cc1ccccc1)NC(=O)[C@H](C(C)C)N1CCCNC1=O` [LOPINAVIR], the pEC50 is 6.02 in experiment [1], 6.59 in experiment [6], 6.28 in experiment [3] and 7.84 in experiment [4]. For the same compound, the pCC50 in experiment [2] was 4.95. This compound had a concentration for a half-maximal effect (EC50) in experiment [5] of 9.77 nM.

Consider `CC(C)CN(C[C@@H](O)[C@H](Cc1ccccc1)NC(=O)O[C@H]1CO[C@H]2OCC[C@H]21)S(=O)(=O)c1ccc2nc(N(C)CCN3CCCC3)oc2c1`, for which the pEC50 in experiment [1] is 6.55; in experiment [6], 6.73; in experiment [3], 5.85; in experiment [4], 6.65. Moreover, the pCC50 in experiment [2] was below 4.49. This compound gave a concentration for a half-maximal effect (EC50) in experiment [5] of 33.1 nM.

Turning to `COC(=O)N[C@H](C(=O)N[C@@H](Cc1ccccc1)[C@@H](O)CN(Cc1ccc(-c2ccccn2)cc1)NC(=O)[C@@H](NC(=O)OC)C(C)(C)C)C(C)(C)C` [ATAZANAVIR], the results for the negative-log EC50 (pEC50) in experiment [1], in experiment [3] and in experiment [4] were 7.32, 7.23 and 5.78, respectively. The same compound had a negative-log CC50 (pCC50) in experiment [2] of 4.53. In experiment [5], this compound gave an EC50 of 15.1 nM.

On to `CC(C)CN(C[C@@H](O)[C@H](Cc1ccccc1)NC(=O)O[C@H]1CO[C@H]2OCC[C@H]21)S(=O)(=O)c1ccc2nc(N(C)C)sc2c1`, for which the negative-log EC50 (pEC50) in experiment [1] was 6.59; in experiment [3] it was 5.36; in experiment [4], 7.31. The compound also returned a pCC50 in experiment [2] below 4.49. The same compound had an EC50 in experiment [5] of 3.47 nM.
